DAGLB inhibitor: DAGLB lipase inhibitors, primary screen, biochemical, fluorescence, HTS | AID 504411, 2011 | 340,000 tested, 0.059% active | inhibition, % at 5.17 µM | HEK293T DAGLB membrane lysate, EnzChek fluorogenic substrate | Diacylglycerol lipase-beta (Homo sapiens), Q8NCG7; in the data active = inhibition above about 34%;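 note: 0% = enzyme with vehicle and 100% = wells lacking enzyme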
GPR7 antag: GPR7 receptor antagonists, primary screen, cell-based, fluorescence, single concentration | GPR7-expressing cells, fluorescence antagonist assay | 290,000 tested, 1.1% active | Neuropeptides B/W receptor type 1 (Homo sapiens), P48145 | inhibition, % at 4.4 µM; in the data active = inhibition above about 16%, passing the limit was not always enough;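 note: cells stimulated with the agonist NPW; 0% = agonist with vehicle and 100% = vehicle without agonist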
Target sequence (P48145 whole entry, looked up): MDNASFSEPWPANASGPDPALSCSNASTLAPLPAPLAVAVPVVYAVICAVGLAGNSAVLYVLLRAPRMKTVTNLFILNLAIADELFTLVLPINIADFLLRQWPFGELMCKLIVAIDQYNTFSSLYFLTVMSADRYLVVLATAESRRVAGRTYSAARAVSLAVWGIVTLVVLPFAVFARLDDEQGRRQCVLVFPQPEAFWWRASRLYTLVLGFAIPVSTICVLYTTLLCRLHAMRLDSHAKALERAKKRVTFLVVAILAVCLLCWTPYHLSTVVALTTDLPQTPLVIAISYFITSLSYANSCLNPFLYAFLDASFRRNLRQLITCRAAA
TAAR1 ag: human TAAR1 agonists, primary screen, Fluo-8 calcium fluorescence, CHO RD-HGA16 cells; Trace amine-associated receptor 1 (Homo sapiens), Q96RJ0; vehicle wells 0%, saturating PEA agonist 100%; AID 624467, 2012; 360,000 tested, 0.99% active; activation, % at 3 µM;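 active = activation above the mean activation of all test compounds in the run plus 3 SD, cut at about 38% in these data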
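Assay system – CHO-derived RD-HGA16 cells with stable Gα16 and human TAAR1 · Compound dosing – one-point dosing at 3 µM (nominal) · Incubation – 17-24 h seeding, 75 min 37 °C dye, 30 min RT · Measured by – kinetic Fluo-8 calcium fluorescence · Control set – DMSO vehicle as 0%, PEA at EC100 as 100% · Repeats – single well for each compound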
TAAR1 antagonist: human TAAR1 antagonists, primary screen, Fluo-8 calcium fluorescence, CHO RD-HGA16 cells; Trace amine-associated receptor 1 (Homo sapiens), Q96RJ0; antagonist; inhibition, % at 3 µM; 360,000 tested, 1.5% active;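 active = inhibition above a per-plate cutoff, the mean inhibition of test compounds on that plate plus 3 SD, cut at about 49% in these data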;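 note: 0% = DMSO plus EC80 beta-PEA response and 100% = DMSO alone without agonist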
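Assay system: CHO-derived RD-HGA16 cells stably expressing human TAAR1 plus Gα16. Timing: 140 s kinetic read after compound, 140 s after agonist. Technique: kinetic Fluo-8 calcium fluorescence measurement. Measure: % inhibition of agonist calcium response.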
MPTP inh: mitochondrial permeability transition pore inhibitors, primary screen, biochemical, isolated mouse mitochondria, absorbance; 360,000 tested, 1.4% active; inhibition, % at 10 µM; Ca2+ swelling absorbance, 30 min;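 active = inhibition of 50% or more, scaled per plate between neutral and stimulator controls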;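 note: 0% = DMSO wells given calcium and 100% = 1 mM EGTA wells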
* marks the source's active call; other numbers are inactive results; . = not tested or not shown. Sampled rows, rich in hits. Any-hit rate of the full collection: about 4%.

SMILES	DAGLB inhibitor	GPR7 antag	TAAR1 ag	TAAR1 antagonist	MPTP inh
COc1ccc(C(=O)Nc2cccc(/C(C)=N\NC(=O)c3ccoc3C)c2)cc1OC	1	0	13	49*	1
OC(c1ccc(Cl)c(F)c1)c1ncc(-c2cccc(C(F)(F)F)c2)[nH]1 (centres undefined)	.	.	11	8	35
O=c1[nH]ncc(N/N=C\c2ccncc2)c1Cl	1	-8	16	-8	1
CC(O)C(NS(=O)(=O)c1ccc(Cl)cc1)C(=O)OCC(=O)Nc1cccnc1Cl (centres undefined)	-3	25*	4	5	1
COc1ccc(-n2sc3ccc(F)cc3c2=O)cc1	2	.	50*	45	2
CCC(=O)c1ccc(OCC(=O)OCC(=O)N2c3ccccc3NC(=O)C2(C)C)cc1	-1	.	13	52*	0
CCCCOc1ncnc2c1[nH]c1ccc(OCC)cc12	-2	8	-2	14	1
O=C(Nc1ccccc1N1CCOCC1)C1(c2ccc(Cl)cc2)CCC1	-2	-7	41*	2	-3
COc1ccc(N(CC(=O)NCCSCc2ccccc2C)S(=O)(=O)c2ccccc2)cc1	-3	-5	5	52*	0
C=CCN1C[C@@H](COCc2ccccc2)OCCS1(=O)=O	.	.	1	-14	.
COc1ccccc1-c1cccc(-c2nc(C(=O)Nc3nccs3)cc3c2[C@@H](CCO)N(C(C)=O)C3)c1	.	.	20	54*	0
C=CC[C@H](CC(=O)N(CCO)Cc1ccccc1)C(=O)NC[C@H](OC(=O)[C@@H](CC=C)CC(=O)OC(C)(C)C)c1ccccc1	-7	.	13	49*	0
CCn1c(CNc2cccc(Cl)c2)nnc1SCc1ccccc1	-30	19*	15	16	4
COc1ccc(OC)c(C(c2nnnn2C2CCCC2)N2CCN(c3ccc(F)cc3)CC2)c1 (centres undefined)	-2	18*	0	2	1
Clc1ccccc1-c1nc2nc3ccccc3nc2n1-c1ccc2c(c1)OCO2	-2	-5	10	49*	1
CCOC(=O)C1=C(COC(=O)/C=C/c2ccccc2F)NC(=O)NC1C (centres undefined)	-1	.	23	56*	-2
O=C1NC(c2ccccc2)c2c(-c3ccccc3)n[nH]c21 (centres undefined)	.	.	1	-4	.
COc1cccc2cc(CC(=O)c3ccc(C)c(C)c3)c(=O)oc12	-9	-13	7	34	-1
CC[n+]1c(/C=C/C=C/N(C(C)=O)c2ccccc2)sc2ccccc21	-49	-3	-5	102*	9
O=C(Nc1c(Cl)cccc1Cl)Oc1cccc2cccnc12	.	.	-1	-9	-3
COc1ccc2ccccc2c1/C=N/NC(=O)c1nnn(-c2nonc2N)c1CN(C)C	-2	1	2	-3	0
C=CC[C@@H](CC(=O)N(CCO)Cc1ccccc1)C(=O)N[C@H](COC(=O)[C@@H](CC=C)CC(=O)OC(C)(C)C)C(C)(C)C	-8	.	9	-9	0
COC(=O)[C@]12CCCCC=C1N(CCc1ccc(OC)c(OC)c1)C(=O)[C@H](CC(=O)N1CCSCC1)C2	.	.	12	61*	-1
CC1Sc2ccc(S(=O)(=O)CCC(=O)N3CCN(c4cccc(Cl)c4)CC3)cc2NC1=O (centres undefined)	6	17	10	50*	0
CCn1c(C)nc2cc(C(=O)NNC(=O)Nc3ccc(Cl)c(Cl)c3)ccc21	.	-9	41*	20	.
SMILES	DAGLB inhibitor	GPR7 antag	TAAR1 ag	TAAR1 antagonist	MPTP inh
Cc1ccccc1C(=O)OC1OC(=O)C(Cl)=C1Nc1ccc(C(=O)O)cc1 (centres undefined)	-1	13	6	-12	-1
O=C(NCc1ccco1)Nc1ccc(Br)cc1	-3	-12	10	-23	0
CCCOc1ccccc1NC(=O)/C=C/c1ccc(OC)c(S(=O)(=O)N2CCOCC2)c1	-2	.	6	18	0
Cn1nc(N)c2c(-c3ccc(Cl)cc3)c(C#N)c(N)nc21	3	1	0	-1	-2
COc1ccccc1C1CC(c2ccc(C)cc2)Nc2ncnn21 (centres undefined)	2	14*	13	8	1
CS(=O)(=O)c1ccc(-c2sc3ccccc3c2C#CCCO)cc1	1	.	16	54*	0
CSc1ccc(CN2CCC(C)(Oc3ccc(-n4ccnc4)cc3)C2)cc1 (centres undefined)	.	.	4	-3	3
CCOC(=O)C1C(=O)C=C(c2ccc(C)cc2)CC1c1ccccc1 (centres undefined)	-9	-5	-1	22	0
O=C(OCc1cn([C@@H]2C[C@H](c3ccccc3)N(Cc3cccs3)C[C@H]2O)nn1)c1ccccc1	6	.	5	-12	0
CS(=O)(=O)Nc1cccc(NC(=O)c2cccc3c(-c4ccc(F)c(F)c4)coc23)c1	.	.	1	64*	3
c1ccc(Nc2nc(N3CCCC3)nc(N3CCOCC3)n2)cc1	-6	.	22	-6	0
Cc1cnc(C)c(Nc2nc(C(N)c3ccccc3)cs2)n1 (centres undefined)	.	.	6	-1	2
Cc1nn(-c2ccccc2)c(-c2ccccc2[N+](=O)[O-])c1CC#N	.	.	-1	4	-1
O=C(NC1CCCC1)C(C1CC1)n1c(-c2ccnc3ccccc23)nc2ccccc21 (centres undefined)	.	.	7	-1	3
CCn1c(N2CCN(S(=O)(=O)c3ccc(Cl)cc3)CC2)nc2ccccc21	-3	3	20	72*	20
CC(=O)/C(=N/Nc1cccc(Cl)c1)Sc1nnc(C(O)c2ccccc2)n1-c1ccccc1 (centres undefined)	1	27*	4	0	1
CC(=O)c1c(C)[nH]c(C(=O)COc2cc(C)ccc2C(C)C)c1C	-1	25*	6	72*	0
COC(=O)c1ccc2c(=O)n(CC3CCCO3)c(SCC(=O)Nc3ccccc3OC)nc2c1 (centres undefined)	-2	10	2	51*	2
Cc1ccccc1OCc1nnc(SCC(=O)Nc2ccc3c(c2)oc2ccccc23)n1C	-4	-6	8	4	2
CCOC(=O)N1CCN(C(=O)C[C@H]2C[C@@]3(C(=O)OC)C(=C[C@H](C(C)(C)C)O[C@@H]3C)N(Cc3ccccc3)C2=O)CC1	.	.	-1	-3	.
CC(C)(C)c1ccc(C2(C)NC(=O)N(CC(=O)NCc3cccs3)C2=O)cc1 (centres undefined)	0	0	5	-22	1
CCOC(=O)C1=C[C@@H](C(C)(C)C)N(S(=O)(=O)c2ccc(C)cc2)[C@H]1c1ccc(C)cc1	.	.	1	-19	0
O=C(Nc1nc(-c2cccs2)cs1)c1ccc(S(=O)(=O)N2CCCC2)cc1	-5	-7	5	29	6

Source: PubChem (several laboratories)
